This note sets out measurements from ChEMBL document CHEMBL3779815, “Synthesis of newer 1,2,3-triazole linked chalcone and flavone hybrid compounds and evaluation of their antimicrobial and cytotoxic activities” (Eur J Med Chem, 2016).

Data set [1] relates to Candida albicans. Kind of data set: Antifungal activity against Candida albicans ATCC 90028 after 18 to 24 hrs by micro-dilution method. The class given is functional. The procedure, abridged:
(§1)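 Microdilution MIC run as the antibacterial protocol but on Sabouraud dextrose […] pH 7.3±0.2; compounds 100 to 0.78 μg/mL in twofold steps; saline-prepared inocula 1-2 × 10⁷ cfu/mL, 0.01 mL added; 37 °C aerobic, 18-24 h; MIC read as lowest concentration without visible growth or turbidity; fluconazole reference.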
For orientation: Broth dilution looks for growth in wells or tubes with falling amounts of substance.

The next data set has as its system Shigella boydii. Kind of data set: Antibacterial activity against Shigella boydii clinical isolate after 18 to 24 hrs by micro-dilution method. Type of data set: functional.
The subject of another data set is Plasmodium falciparum. Kind of data set: Antimalarial activity against erythrocytic stage of chloroquine sensitive Plasmodium falciparum 3D7 assessed as inhibition of parasitemia after 48 hrs by Giemsa staining based microscopic analysis. Type of data set: functional, organism-based. To be noted: 3D7, 48 h. The essentials:
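Asynchronous culture on human O⁺ erythrocytes, 1-1.5% parasitemia, 4% hematocrit, RPMI-1640 with HEPES, NaHCO₃, glutamine, gentamycin, Albumax II; drug 0.10-100 μg/mL, 48 h, 37 °C, medium changed at 24 h; triplicate wells; Giemsa thin smears, about 4,000 erythrocytes counted at 1,000X; % parasitemia inhibition versus control gives IC50.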

Data set [2] is described as follows: Cytotoxicity against human HuH7 cells after 72 hrs by MTT assay. Type of data set: cell-based, Huh-7. The essentials:
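Huh-7 cells, 4 × 10³/well in DMEM with 10% FBS and penicillin-streptomycin-glutamine; eight 2-fold dilutions 100-0.78 μg/mL, 72 h; MTT added 2-4 h, then isopropanol/Triton X-100/HCl solubilization 2 h dark, RT; absorbance 570 nm; CC50 as mean of at least two experiments in duplicate.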
For orientation: Tetrazolium assays rely on reduction of a dye to a coloured formazan, in cell work by metabolically active cells.

The next data set deals with Aspergillus niger. Kind of data set: Antifungal activity against Aspergillus niger clinical isolate after 18 to 24 hrs by micro-dilution method. Type of data set: functional. The procedure, abridged:
as §1

The next data set concerns Cryptococcus neoformans. Kind of data set: Antifungal activity against Cryptococcus neoformans clinical isolate after 18 to 24 hrs by micro-dilution method. Type of data set: functional. The procedure, abridged: as §1
For a further data set, the system named is Enterococcus faecalis. Kind of data set: Antibacterial activity against Enterococcus faecalis ATCC 29212 after 18 to 24 hrs by micro-dilution assay. The class given is functional.
Another data set deals with Staphylococcus aureus. Kind of data set: Antibacterial activity against Staphylococcus aureus […] after 18 to 24 hrs by micro-dilution method. The class given is functional.
In data set [3] the test system is Candida albicans. Kind of data set: Antifungal activity against Candida albicans clinical isolate after 18 to 24 hrs by micro-dilution method. The class given is functional. The essentials:
as §1

The subject of the next data set is Candida tropicalis. Kind of data set: Antifungal activity against Candida tropicalis ATCC 750 after 18 to 24 hrs by micro-dilution method. Type of data set: functional. The procedure, abridged: as §1
The test system of a further data set is Aspergillus fumigatus. Kind of data set: Antifungal activity against Aspergillus fumigatus clinical isolate after 18 to 24 hrs by micro-dilution method. Type of data set: functional. The essentials:
as §1

A further data set deals with Escherichia coli. Kind of data set: Antibacterial activity against Escherichia coli ATCC 35218 after 18 to 24 hrs by micro-dilution method. Type of data set: functional.
The test system of the next data set is Candida parapsilosis. Kind of data set: Antifungal activity against Candida parapsilosis ATCC 22019 after 18 to 24 hrs by micro-dilution method. The class given is functional. As to conditions: Lodderomyces parapsilosis. The essentials: as §1
A further data set relates to Pseudomonas aeruginosa. Kind of data set: Antibacterial activity against Pseudomonas aeruginosa […] after 18 to 24 hrs by micro-dilution method. The class given is functional.
A further data set deals with Arthrodermataceae. Kind of data set: Antifungal activity against Dermatophyte clinical isolate after 18 to 24 hrs by micro-dilution method. The class given is functional. The essentials:
as §1

The subject of the next data set is Klebsiella pneumoniae. Kind of data set: Antibacterial activity against Klebsiella pneumoniae ATCC 27736 after 18 to 24 hrs by micro-dilution method. Type of data set: functional.

Structures are written as SMILES. Values after ≈ are worked out from the molar mass of the structure shown. A value given as a limit tells only on which side of the number the result lay.

Broadly, the MIC is the lowest concentration found to suppress growth. High values mean a less susceptible organism, low ones a more susceptible organism. In general, IC50 refers to the point on the concentration scale where inhibition reaches its midpoint. What is called CC50 is the concentration that lowers cell viability or growth by half. Low readings indicate harm at low concentration, high ones better tolerance by the cells. With `COc1cc(OC)c2c(=O)cc(-c3ccc(OCc4cn(-c5ccccc5Cl)nn4)c(OCc4cn(-c5ccccc5Cl)nn4)c3)oc2c1`, the MIC against Candida albicans [1] was 12.5 µg/mL (≈ 17.9 µM); in the data set on Shigella boydii, over 100 µg/mL; in the data set with Aspergillus niger, 12.5 µg/mL (≈ 17.9 µM); with Cryptococcus neoformans, 6.25 µg/mL (≈ 8.96 µM); against Enterococcus faecalis it was over 100 µg/mL; against Staphylococcus aureus it was over 100 µg/mL. Besides, the MIC against Candida albicans [3] was 12.5 µg/mL (≈ 17.9 µM); against Candida tropicalis, 12.5 µg/mL (≈ 17.9 µM); in the data set with Aspergillus fumigatus, 12.5 µg/mL (≈ 17.9 µM); against Escherichia coli, over 100 µg/mL; with Candida parapsilosis, 12.5 µg/mL (≈ 17.9 µM); in the data set on Pseudomonas aeruginosa, over 100 µg/mL. Moreover, the MIC against Arthrodermataceae is 12.5 µg/mL (≈ 17.9 µM); against Klebsiella pneumoniae, over 100 µg/mL. The IC50 in the data set on Plasmodium falciparum came to 8.98 µg/mL (≈ 12.9 µM). Moreover, in data set [2], the half-maximal cytotoxic concentration (CC50) at 72 h was over 100 µg/mL.

For `COc1cc(OC)c2c(=O)cc(-c3ccc(OCc4cn(-c5ccc(Cl)cc5)nn4)c(OCc4cn(-c5ccc(Cl)cc5)nn4)c3)oc2c1`, the MIC against Candida albicans [1] was over 100 µg/mL; against Shigella boydii, 25 µg/mL (≈ 35.8 µM); against Aspergillus niger, over 100 µg/mL; against Cryptococcus neoformans it was over 100 µg/mL; against Enterococcus faecalis, 12.5 µg/mL (≈ 17.9 µM); against Staphylococcus aureus, 12.5 µg/mL (≈ 17.9 µM). The MIC is over 100 µg/mL in the data set with Candida albicans [3]; over 100 µg/mL against Candida tropicalis; over 100 µg/mL in the data set with Aspergillus fumigatus; 6.25 µg/mL (≈ 8.96 µM) in the data set with Escherichia coli; over 100 µg/mL against Candida parapsilosis; 12.5 µg/mL (≈ 17.9 µM) against Pseudomonas aeruginosa. Further, the MIC in the data set with Arthrodermataceae is over 100 µg/mL; in the data set on Klebsiella pneumoniae, 12.5 µg/mL (≈ 17.9 µM). In addition, the IC50 in the data set on Plasmodium falciparum stood at 11.3 µg/mL (≈ 16.2 µM). Moreover, the CC50 at 72 h in data set [2] was over 100 µg/mL.

In the case of `COc1cc(OC)c2c(=O)cc(-c3ccc(OCc4cn(-c5ccc(F)cc5F)nn4)c(OCc4cn(-c5ccc(F)cc5F)nn4)c3)oc2c1`, the MIC is 50 µg/mL (≈ 71.4 µM) with Candida albicans [1]; over 100 µg/mL against Shigella boydii; over 100 µg/mL against Aspergillus niger; over 100 µg/mL with Cryptococcus neoformans; 100 µg/mL (≈ 143 µM) against Enterococcus faecalis; over 100 µg/mL against Staphylococcus aureus. The MIC against Candida albicans [3] was over 100 µg/mL; in the data set on Candida tropicalis it was over 100 µg/mL; in the data set on Aspergillus fumigatus, over 100 µg/mL; against Escherichia coli it was over 100 µg/mL; in the data set with Candida parapsilosis it was 100 µg/mL (≈ 143 µM); against Pseudomonas aeruginosa, over 100 µg/mL. Besides, the MIC in the data set with Arthrodermataceae and against Klebsiella pneumoniae was over 100 µg/mL in each case. Besides, the IC50 with Plasmodium falciparum was 9.25 µg/mL (≈ 13.2 µM). In [2], the CC50 at 72 h was over 100 µg/mL.
